Columns and labels:
[1] = Plasma pharmacokinetics in patients; format: in vivo, human
p-ERK = p-ERK immunohistochemistry; format: in vivo, human; settings: run-in and concurrent arms combined; H-score over 50 positive
Summary of the method: (§1)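 Tumour biopsies from the expansion cohort (20 patients with metastatic irinotecan- and oxaliplatin-refractory CRC on MEK inhibitor plus Wnt-modulator combination); two core biopsies per patient, taken pre- and post-treatment. IHC with hematoxylin counterstain; brown membrane/cytoplasmic staining was scored positive. H-score (0–300) was derived from the proportion and intensity of stained tumour cells in the predominant compartment. Values over 50 were positive, and results were summarised descriptively.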

FZD1/2 = FZD1/2 immunohistochemistry; format: in vivo, human; settings: run-in and concurrent arms combined; H-score over 50 positive
Summary of the method: as §1

[2] = single agent; cited from earlier work
[3] = in vivo; cited from earlier work
[4] = in vivo; cited from earlier work; remark: listed apart in the source
[5] = test system: advanced BRAF V600E or V600K mutated melanoma; settings: single agent, cited from earlier work

difference in pharmacokinetics of selumetinib given alone versus with CsA ([1]; day -7 vs C1D1) | Cmax ([1]; human, plasma, oral) [ng/mL] | Cmax ([1]; human, plasma, oral, 75 mg) [ng/mL] | half-life ([1]; human, plasma, oral, 75 mg) [h] | Compound | patients positive for p-ERK post-treatment (p-ERK) | patients positive for FZD1/2 post-treatment (FZD1/2) | Recommended Phase II Dose (RP2D) [2] [mg BID] | Visual changes, patients [3] [%] | dose limiting toxicity [3] | mean half-life (t½) [4] [h] | median progression-free survival ([5]; vs 1.5 in comparator, p < 0.001) [mos] | 6-month survival rate ([5]; vs 67% in comparator) [%]
no substantial difference | 1250 | 1550 | 6.4 | Cn1cnc2c(F)c(Nc3ccc(Br)cc3Cl)c(C(=O)NOCCO)cc21 [selumetinib] | 14 out of 15 | 11 out of 15 | 100 | 12 | grade 3 acneiform rash and pleural effusion | 5 to 8 |  | 
 |  |  |  | CC(=O)Nc1cccc(-n2c(=O)n(C3CC3)c(=O)c3c(Nc4ccc(I)cc4F)n(C)c(=O)c(C)c32)c1 [trametinib] |  |  |  |  |  |  | 4.8 | 81

From paper PMC6139073 (Cancer research, 2018)
